# Experimental data from the EternaBench riboswitch data.
# Experiments:
# MS2 coat protein [1] = experiment: apparent Kd, MS2 coat protein; higher = weaker binding; RNA-MaP array
# Outline: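 Apparent Kd values come from the median of binding-curve fits to single clusters. To obtain them, designed RNAs transcribed on an Illumina sequencing chip from sequenced DNA templates were incubated at room temperature with fluorescently labeled MS2 coat protein at 1.5 nM to 3 μM, with or without input ligand, for 0.8–1.5 h at the lowest and 10–20 min at the highest concentrations. Designs measured on fewer than 10 clusters were excluded.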
# MS2 coat protein [2] = experiment: apparent Kd, MS2 coat protein; higher = weaker binding; RNA-MaP array; FMN 200 µM where present
# Outline: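 Stalled E. coli RNA polymerase produced the designs on Illumina sequencing-chip clusters. SNAP-549-labelled MS2 coat protein was added from 0.7 or 1.5 nM, doubling to 3 µM, without and then with constant ligand, in 100 mM Tris-HCl pH 7.5, 80 mM KCl, 4 mM MgCl2, BSA, DTT, yeast tRNA and Tween-20. The apparent Kd is the median of filtered per-cluster fits of green signal normalised to red-channel RNA signal and control-cluster median Fmax.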
# [3] = designed as: ON switch for flavin mononucleotide, no ligand
# [4] = ligand present: flavin mononucleotide, designed as: ON switch for flavin mononucleotide
# [5] = designed as: OFF switch for flavin mononucleotide, no ligand
# [6] = ligand present: flavin mononucleotide, designed as: OFF switch for flavin mononucleotide
Sequence,apparent Kd (MS2 coat protein [2]; [3]) [nM],apparent Kd (MS2 coat protein [2]; [4]) [nM],apparent Kd (MS2 coat protein [2]; [5]) [nM],apparent Kd (MS2 coat protein [2]; [6]) [nM],also measured
CUUGGAAGACAGAAGGGCAUCCACCCGGGACCAGCAGGAUAUGUCAACGGUAGCCGAAAACAUGAGGAUCACCCAUGUCAGAAG,–,–,–,–,apparent Kd (MS2 coat protein [1]; [3]): 75.8 nM; apparent Kd (MS2 coat protein [1]; [4]): 30.1 nM
GAACAUCGAGGAUAUACAUGAGGAUCACCCAUGUAUUAGAGGGUGCCCUAGCUCAAAAGUAGAAGGCGACAGGU,–,–,–,–,apparent Kd (MS2 coat protein [1]; [5]): 9.8 nM; apparent Kd (MS2 coat protein [1]; [6]): 12.7 nM
GACUUGCAAGAGAAGGCGGCCACCAAUCAUCGGAGUGUAAACUCUACAUGAGGAUCACCCAUGUCCGAGGAUAUCUUCAUCAGU,–,–,–,–,apparent Kd (MS2 coat protein [1]; [3]): 59.9 nM; apparent Kd (MS2 coat protein [1]; [4]): 69.8 nM
AGCACAAAGUAGAAGGGUAGCACCGAUUUUCAUACAGGAUAUACGAAGGCAGGGUCAACAUGAGGAUCACCCAUGUUACCGCUU,–,–,–,–,apparent Kd (MS2 coat protein [1]; [3]): 5.59 nM; apparent Kd (MS2 coat protein [1]; [4]): 5.39 nM
ACGAACAUGAGGAUCACCCAUGUUGUUUCUAAGACUCGGUCAAGAAGGUGUCGUUACGAGUCGAACAAGGAUAUUGAUCCGAAC,–,–,–,–,apparent Kd (MS2 coat protein [1]; [3]): 28.6 nM; apparent Kd (MS2 coat protein [1]; [4]): 20.6 nM
GAUGCAACGCAGAAGGUAACCCAAUUAGGAGAUCUACAUGAGGAUCACCCAUGUAUUUGGAAAAUUAAGGAUAUGCCGAGGAUC,–,–,–,–,apparent Kd (MS2 coat protein [1]; [5]): 14.7 nM; apparent Kd (MS2 coat protein [1]; [6]): 19.5 nM
GUGCUACAUGAGGAUCACCCAUGUGUGUAACAACAAGGAUAUGAUGCUUUGCCCGAAAGGUCAGAAGGUGUACGGC,–,–,–,–,apparent Kd (MS2 coat protein [1]; [3]): 12.9 nM; apparent Kd (MS2 coat protein [1]; [4]): 11.1 nM
CACUACAUGAGGAUCACCCAUGUAUACUGACGAGGACCGGUACGGCCGCCACUCGAACCGAAACCGACUUCAUUCUGUGUACCAU,–,–,–,–,"apparent Kd (MS2 coat protein [1]; designed as: ON switch for tryptophan, no ligand): 15.4 nM; apparent Kd (MS2 coat protein [1]; ligand present: tryptophan, designed as: ON switch for tryptophan): 16.2 nM"
CUCGAGUUUACAGGAUAUUAGGAAAUCGGAUAUUAAGAAGGGUAAAUGUACAUGAGGAUCACCCAUGUUCUCUGCUGCGUCAUA,–,–,–,–,apparent Kd (MS2 coat protein [1]; [5]): 15.4 nM; apparent Kd (MS2 coat protein [1]; [6]): 14.5 nM
CGGAUUUGGUAGAAGGUUUCGUCACAUAUCGCAAAAGGAUAUACUAAACAUGAGGAUCACCCAUGUGUCGUGGGAGUUAAUUCA,–,–,–,–,apparent Kd (MS2 coat protein [1]; [5]): 72.3 nM; apparent Kd (MS2 coat protein [1]; [6]): 70.5 nM
ACAUACGAACGAGGAUAUCUCCACAUGAGGAUCACCCAUGUUUGGGUCCGAUAGUAGCGUGCAAAAGAGAAGGCGUGUACAUCC,–,–,–,–,apparent Kd (MS2 coat protein [1]; [5]): 22.8 nM; apparent Kd (MS2 coat protein [1]; [6]): 25.5 nM
GUGGUUGUCGUAGGAUAUGUAGGAUAUUCCUACAUGAGGAUCACCCAUGUUCGCAUGGAAGAAGGAUAGAAGGACGAUGACCAG,76.7,388,–,–,–
GUGGUCUGACAUGAGGAUCACCCAUGUGGAAUAAAUACGGGUUAGGAUAUCUUGAGGAUCACCCAAGAGAAGGGAUGGAUGGUC,100,106,–,–,–
CAGUUCUGAGGAUAUCCAUCCUCCUACAUGAGGAUCACCCAUGUUUCCCUCUGGGUUUUCGGAGAAGGCAGUUAUU,–,–,321,556,–
GUAGCUCCUGACAUGAGGAUCACCCAUGUUCAAUUAUUAAAUCAGGAUAUCGGCUAGAAACUAGCCGAGAAGGGAUAUGCUACU,5.13,5.97,–,–,–
CCGAAACCUCAGAAGGACCACAUGAGGAUCACCCAUGUCAAGCAAAACGGUAGGAUAUGAGGGAAAAGUCGGUGUACCCGACAG,8.93,5.76,–,–,–
GGAAUCUAGUCAGGAUAUCGGGCAAUAAUUGCACGAGAAGGGACAUGAGGAUCACCCAUGUACACCUCUGGUGAGUCUCGCAGG,–,–,16,44.3,–
UUUUUCUGUGUGAGGAUAUACUUUGUUUGGUCGUUGUAGAAGGCACAUGAGGAUCACCCAUGUAGUUUGUUGUG,–,–,23.9,33.1,–
CCGCUGUGAGGAUAUUAGUAGUAGUCAGAAUAGACUAUUACUGAGAAGGCACAUGAGGAUCACCCAUGUCGCGG,–,–,31.2,43.1,–
CUACCUUAUGAGAAGGCGAUUAUGAAACAUGAUCGAGGAUAUCAUGUAAACAUGAGGAUCACCCAUGUAUGGGUAUUAUGGUAA,211,32.8,–,–,–
GUACCAUAUGAGAAGGCGAUCAUGAAACAUGAUCGAGGAUAUCAUGAAAACAUGAGGAUCACCCAUGUAUGGGUAUUAAGGUAC,61.4,23.7,–,–,–
AGAGGUCGCACAGGAUAUCAUACAUGAGGAUCACCCAUGUCAGAAAACAAAUGAGAAGGGUGCGCAUUAAUUGCUUGUGAAGAA,15.1,5.12,–,–,–
AAGAUGCCUCCUGCUGGUGGGAGACAUGAGGAUCACCCAUGUCAGGAUAUCGGUUAAAGAGGACACGAGAAGGGACAGGAGUAC,–,–,8.19,9.23,–
UUACAGUGCGGGUAGGAUAUGUAGGGUGGUACAUGAGGAUCACCCAUGUAUCCACCCUUCGACCGGCAGAAGGGCCUAUCACUGC,15.9,13.6,–,–,–
UUGGUUGUCGUAGGAUAUGUAGGAUAUUCCUACAUGAGGAUCACCCAUGUUCGCAUGGAAGAAGGACAGAAGGACGAUGACCAA,1080,10.4,–,–,–
GGAAAACAUGAGGAUCACCCAUGUGAGGAUAUCGAUGUCCAAAAAAAGGUGCGGGACUCGAGAAGGCACUUGGA,–,–,55.6,47,–
GGCUACGUUUCGUAGCAGCUAGGUGAGGAUAUUCAAUUUUUCACAUGAGGAUCACCCAUGUAUGUGAAGAAGGCGCCUAGAAAU,11.8,5.04,–,–,–

Sequence,apparent Kd (MS2 coat protein [2]; [3]) [nM],apparent Kd (MS2 coat protein [2]; [4]) [nM],apparent Kd (MS2 coat protein [2]; [5]) [nM],apparent Kd (MS2 coat protein [2]; [6]) [nM],also measured
CUGAUGUCAGGAUAUCAGAAAAGGUGCGAGGACGCACCAAAUGAGAAGGGACAUGAGGAUCACCCAUGUAAAAC,–,–,22.3,139,–
CACGGAUAGUAGAAGGGUGACAUGAGGAUCACCCAUGUACACAUGCGUAUUAAAGUAUGUGAUCCACAGGAUAUACUAUCCGUG,776,93.8,–,–,–
AAGGAGUUAGGAUAUGCUGCUCGUCACUUGCGUGAUGAGUAGCAGAAGGGACAUGAGGAUCACCCAUGUAAAGA,–,–,41.9,21.9,–
GCAGAAAGUGUAGGAUAUAGAAAUUAGCGGAAACGCAAUACAUGAGGAUCACCCAUGUUUCCUCACUAGAAGGGCAAAAGCUGC,–,–,16.8,14.1,–
GUGUAGUCAGGAUAUACAUAGGAAGAGAAUAUAAUAUAAGUACAUGAGGAUCACCCAUGUAGAAGGGACAGUGU,–,–,35.3,39.9,–
AGAUAACACCAGAAGGACAUGAGGAUCACCCAUGUAGGAUAUGGGCAUCACUCGAGAAAGAAAAGACCAAAUGGACACAUGGUC,162,12.8,–,–,–
UAUGGUUAAGUCAGGAUAUACGUGCAGUUAUCUGAGUAGAAGGGACAUGAGGAUCACCCAUGUAUGGUAGUGUU,–,–,75.3,86.4,–
GUGUACAGAGGAUAUACAUGGGCAUGGAAACAUGCAUCUUCACAUGAGGAUCACCCAUGUAGAAGGCUGUACAC,–,–,34.7,21.3,–
UGUGCGUUGAUCUUCGAUCGGAGUACAUGAGGAUCACCCAUGUAGGAUAUUCAAAGACGCAGAUAGAAGAAGGACAUCGGUUUA,–,–,11.9,11.1,–
UAUUAAUGCAAGGAUAUGCUUUUAAUUUUUUUUGCAGAAGGUGCAACAUGAGGAUCACCCAUGUUUCCGGGUAU,–,–,26.5,39.1,–
AUGUUACAUGAGGAUCACCCAUGUGAGGAUAUGUGUACCGGUAAAAAAGUGUUUGGCCACAGAAGGCAUUUGGA,–,–,28.7,26.9,–
AAGAGACAUCAGAAGGGAGCCCGAACGCACGGCUCAGGAUAUGAGAUCUUAUGUAGUACGACAUGAGGAUCACCCAUGUCCGCG,36.2,8.27,–,–,–
CAUUAAUUCAUUAUAGUAAUUAUACAGGAUAUGUAACAUGAGGAUCACCCAUGUAUUCUUGGUAAACAGAAGGGUAUUACAAGU,–,–,13.7,12.8,–
GUAGCUACAUGAGGAUCACCCAUGUAGGAUAUCGCUAUUGUAAUCAUGUUACAUGAUUACAAUAGCGAGAAGGACGUUAGCUAC,–,–,6.5,7.16,–
GGAGCUCCUGACAUGAGGAUCACCCAUGUUCACUUAUUAAAUCAGGAUAUCGUCUCGAAACGAGACGAGAAGGGAUAUGCUCCU,7.67,7.01,–,–,–
UUAUUAUAUGUAGGAUAUGCAUAUUAUUAUUAUGCAGAAGGACAUGAGGAUCACCCAUGUAUGUUGUUAUUAUAUAUUAUAUAU,–,–,25.2,34.5,–
CUACAUGAGGAUCACCCAUGUGCACGCCAGAUCGGUGUGCGCAGAAGGGCCAUGGAGAAAGCCAGGCAGGAUAUGCAAAGGGCU,353,162,–,–,–
UUUGCAUUCCGAGGAUAUUCAGAUAAUAACUACACAUGAGGAUCACCCAUGUGGCGAUAGCCUAGGGAGAAGGCGGUUUGCUUU,19.7,20.9,–,–,–
AACAUUCUAUCUCAGGAUAUCAUGUCAAAGACAUGAGGAUCACCCAUGUACCAGGAAACUGGUUAUGAGAAGGGAGAUAGAAUGA,1220,227,–,–,–
GCAGGUUAAGUCAGGAUAUACCUAUGGAUACAUAGGUAGAAGGGACAUGAGGAUCACCCAUGUGCCUCACCUGC,–,–,18.3,63.1,–
GGAUAGGACAGAGGAUAUACGUGCUAUAGAUACUAGCAAAAUUUCCUCACAUGAGGAUCACCCAUGUAGAAGGCUGUCCUAUCG,–,–,16.8,354,–
ACGAUGUCAGGAUAUCGAUCACGGGUCUGAAGACACGUGUUUGAGAAGGGACAUGAGGAUCACCCAUGUGUCUA,–,–,43.6,223,–
AAGAAAGAAACAUAGGAUAUCAAGAAUAUAACAUGAGGAUCACCCAUGUAAAUACGAAAGUAUAAUGAGAAGGAUGGAUGAUCUUC,93.7,89,–,–,–
GUGAAGUAAGGAUAUACAUGAGGAUCACCCAUGUAAGGGAAGGUGAUGGGAGUAGAUAGUAGAAGGUACGAGGA,–,–,120,81.9,–
UGUUCUAUGUAGAAGGCCCAUAUCUGUACUUAGGGAGGAUAUACAUGAGGAUCACCCAUGUGUAGAGCUGGUGGACUGGACAGC,–,–,20.9,32.5,–
AGCUAGUCAGGAUAUGCGUGAAGAAUAAAACAAAUAACAACGCAGAAGGGACAUGAGGAUCACCCAUGUUAGCA,–,–,30.7,19.5,–
